# The source made the active and inactive calls.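 Rule for the calls, unless noted: active = NADPH fluorescence slope more negative than the mean of all samples by about 3 SD, 99.7% confidence; inactive = the rest.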
# Tests used:
# [1] = inhibitors of TNFa-induced NFkB p65 translocation, primary screen, imaging, HUVEC, MLSMR starter and 10KST1 sets (AID 438;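 active = inhibition above 20% together with a positive visual image hit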;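 note: compound added about 3h40 before a 20 min TNFalpha stimulation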;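 for inhibition: signal is the nuclear over cytoplasmic p65 intensity ratio per well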); details: HUVEC TNFa-induced p65 nuclear translocation; cell count: measured here: nuclei count (cytotoxicity indicator), at 2.08 µM; inhibition: at 2 µM, stronger effect = higher value, 0% TNFa-plus-vehicle, 100% no-TNFa wells
# [2] = inhibitors of E-selectin induction by TNFa, primary screen, imaging, HUVEC, immunofluorescence, MLSMR starter and 10KST1 sets (AID 487;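 active = visually confirmed hit in the image check and inhibition above 20%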;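 for inhibition: signal is fraction of cell area covered by stained E-selectin grains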;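 for nuclei count: 100% = median nuclei count of all wells on the same plate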); details: HUVEC TNFalpha-induced E-selectin immunofluorescence imaging, at 2 µM; inhibition: stronger effect = higher value; nuclei count: measured here: cell number, toxicity
# [3] = DUSP6 inhibitors restoring Erk phosphorylation by chemical complementation, primary imaging in DUSP6-transfected HeLa (AID 609;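 active = compounds giving at least 50% inhibition in the cell-based MKP-3 phosphatase rescue imaging test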;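 for inhibition: phospho-Erk level distribution per well compared with pooled transfected vehicle control wells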); details: HeLa MKP-3 transfected, phospho-Erk imaging KS statistic, at 10 µM, cells stimulated with TPA for 15 min
# [4] = target: Dual specificity protein phosphatase 6 (Homo sapiens) (UniProt Q16828); assay: as above; details: HeLa MKP-3 transfected, phospho-Erk imaging KS statistic; at 10 µM; stronger effect = higher value; cells stimulated with TPA for 15 min
# [5] = target: Voltage-gated potassium channel subunit beta-2 (Rattus norvegicus) (UniProt P62483); assay: KvBeta enzyme negative modulators, primary screen, biochemical, NADPH fluorescence (AID 622;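 active = fluorescence slope higher than the sample average by over 3 SD, cut at about -0.22 in these data, passing the limit was not always enough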;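 note: slope of raw intensity against log time taken from 70 to 1610 s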); details: recombinant KvBeta, 4-cyanobenzaldehyde reduction, at 10 µM, stronger effect = higher value
# [6] = target: Voltage-gated potassium channel subunit beta-2 (Rattus norvegicus) (UniProt P62483); assay: KvBeta positive modulators, primary screen, biochemical, NADPH fluorescence (AID 623); details: Recombinant KvBeta, NADPH fluorescence decrease slope, 10 min; at 10 µM; stronger effect = lower value;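 note: fluorescence intensity change per second fitted from 20 to 320 s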
# [7] = target: Alpha-2C adrenergic receptor (Homo sapiens) (UniProt P18825); assay: modulators of alpha2C/GIRK thallium flux, primary screen, cell-based, HEK293 alpha2C/GIRK1/2 (AID 624;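 active = fluorescence slope after compound addition differing from the mean of all screened samples at 99.7% confidence, in either direction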;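 note: slope of fluorescence ratio to pre-addition baseline per second over 15 to 24 s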); details: thallium flux BTC fluorescence, at 10 µM, actives lie on both sides
# [8] = inhibitors of larval lipid processing in zebrafish, primary screen, whole organism, PED6 fluorescence, gall bladder and intestine (AID 686;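 active = a full or partial loss of lipid-probe fluorescence in the fish gall bladder, intestine or both, judged by eye; inactive = no fluorescence loss, or compound toxic to the fish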;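 note: larvae 5 to 7 days old with five fish per well; signal comes from phospholipase A2 cleavage of quenched PED6 carried via bile; overnight exposure to compound and PED6 before scoring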); details: Zebrafish larvae PED6 lipid processing, fluorescence scoring; screened at 20 µM (by protocol)
# Summary of the method: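 Also added: quenched phospholipase substrate PED6, 100 nM final, ingested by larvae; System: zebrafish larvae, 5-7 d; Quantity: 5 larvae per well; Compound: 20 µM single dose; Schedule: overnight compound and PED6 incubation; Read-out: visual per-well fluorescence inhibition score; Measured by: By-eye fluorescence microscopy; Medium: E3.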
# [9] = inhibitors of Chlamydomonas gravitaxis, primary screen, whole organism, Chlamydomonas reinhardtii, WT vs cilia-less mutant, absorbance, 96-well (AID 463189;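 active = inhibition at or above 50% relative to wild type and mutant plate controls; inactive = inhibition below 50%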;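 note: 0% = wild type cc124 cells in DMSO and 100% = ciliumless bld1 mutant cells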); details: OD600 absorbance, 2 days, at 10 µM, stronger effect = higher value
# [10] = measured here: cell density z-score
# [11] = measured here: nuclear c-Myc green intensity z-score
# [12] = measured here: nuclear pErk red intensity z-score, stronger effect = higher value
# Alpha-2C adrenergic receptor (Homo sapiens), sequence (P18825 whole entry, looked up): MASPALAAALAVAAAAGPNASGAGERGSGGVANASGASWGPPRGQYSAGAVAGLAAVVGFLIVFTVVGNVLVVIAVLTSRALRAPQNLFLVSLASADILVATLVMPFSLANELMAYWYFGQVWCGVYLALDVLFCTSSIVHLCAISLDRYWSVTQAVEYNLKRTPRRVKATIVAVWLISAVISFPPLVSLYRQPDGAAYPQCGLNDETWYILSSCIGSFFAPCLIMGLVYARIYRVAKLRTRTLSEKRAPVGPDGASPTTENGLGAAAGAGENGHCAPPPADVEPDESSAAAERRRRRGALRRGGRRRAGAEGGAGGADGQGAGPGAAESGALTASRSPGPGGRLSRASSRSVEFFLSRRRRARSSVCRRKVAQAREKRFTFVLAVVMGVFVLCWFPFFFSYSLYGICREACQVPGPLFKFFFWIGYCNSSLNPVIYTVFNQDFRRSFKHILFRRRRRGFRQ
# Dual specificity protein phosphatase 6 (Homo sapiens), sequence (Q16828 whole entry, looked up): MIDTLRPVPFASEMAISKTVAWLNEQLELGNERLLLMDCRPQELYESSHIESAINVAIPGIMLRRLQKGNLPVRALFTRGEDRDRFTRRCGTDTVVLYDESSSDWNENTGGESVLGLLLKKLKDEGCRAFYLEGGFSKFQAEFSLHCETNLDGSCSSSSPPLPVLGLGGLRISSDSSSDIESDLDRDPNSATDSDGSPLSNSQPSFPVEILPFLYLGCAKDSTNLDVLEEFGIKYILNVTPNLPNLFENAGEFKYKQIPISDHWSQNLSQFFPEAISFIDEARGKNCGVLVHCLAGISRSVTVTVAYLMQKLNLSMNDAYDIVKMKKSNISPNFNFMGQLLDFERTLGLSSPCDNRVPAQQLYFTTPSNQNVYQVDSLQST
# Voltage-gated potassium channel subunit beta-2 (Rattus norvegicus), sequence (P62483 whole entry, looked up): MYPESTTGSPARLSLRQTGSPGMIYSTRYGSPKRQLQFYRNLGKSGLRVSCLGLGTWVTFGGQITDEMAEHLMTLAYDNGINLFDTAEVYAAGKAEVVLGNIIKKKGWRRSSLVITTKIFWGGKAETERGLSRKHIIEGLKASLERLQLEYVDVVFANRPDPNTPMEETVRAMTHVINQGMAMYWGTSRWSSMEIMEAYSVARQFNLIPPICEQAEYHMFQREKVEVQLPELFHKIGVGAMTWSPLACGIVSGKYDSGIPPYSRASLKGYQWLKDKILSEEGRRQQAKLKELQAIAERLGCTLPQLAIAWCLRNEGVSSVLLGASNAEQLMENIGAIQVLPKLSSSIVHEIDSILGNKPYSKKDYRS
SMILES,cell count [1],inhibition [1],inhibition [2],nuclei count [2] [%],"z-score [3, 10]","z-score [3, 11]","z-score [3, 12]",inhibition [4],fluorescence slope [5],NADPH fluorescence slope [6],slope [7],outcome [8],inhibition [9]
COc1ccc(C(=O)N2CCC(N3CCN(c4ccccc4)CC3)CC2)cc1OC,420,-28.9% (inactive),-222% (inactive),170,1.05,-0.675,-0.812,17.7% (inactive),-0.348 (inactive),9.9e-06 (inactive),0.00411 (inactive),inactive,29.9% (inactive)
Cc1nc(SCC(=O)c2ccccc2)c(C#N)c(-c2ccco2)c1C(=O)NCc1ccco1,391,0.8% (inactive),17.3% (inactive),138,0.205,-0.115,1.15,11.4% (inactive),-0.39 (inactive),-0.000131 (inactive),0.0062 (inactive),inactive,10.9% (inactive)
C/C=C/c1ccccc1OCc1ccc(C(=O)O)o1,540,-2.1% (inactive),9.9% (inactive),98.3,-2.68,0.479,0.66,0.671% (inactive),-0.571 (inactive),-6.2e-05 (inactive),0.00529 (inactive),inactive,-4.22% (inactive)
CC(C)Oc1ccc(/C(O)=C2/C(=O)C(=O)N(CCN(C)C)C2c2ccco2)cc1 (stereo not drawn),481,-1% (inactive),-6.9% (inactive),112,-0.569,-0.19,-0.239,-1.12% (inactive),-0.324 (inactive),1.4e-05 (inactive),0.00581 (inactive),inactive,6.02% (inactive)
CC1(C)Cc2c(C#N)c(OCC(=O)c3ccc(Cl)cc3)nc(-c3ccoc3)c2CO1,654,-2.9% (inactive),20% (inactive),170,-0.432,-0.355,0.479,13.2% (inactive),-0.487 (inactive),-4.2e-05 (inactive),0.00736 (inactive),inactive,40.4% (inactive)
Cc1ccc(S(=O)(=O)/C(C#N)=C/c2c(N3CCN(C)CC3)nc3c(C)cccn3c2=O)cc1,485,3.3% (inactive),20% (inactive),160,-0.459,0.434,1.14,20.3% (inactive),-0.382 (inactive),-4.1e-05 (inactive),0.00164 (active),inactive,-7.2% (inactive)
CCOC(=O)CSc1nc(N)c(C#N)c(-c2ccc(OC)cc2)c1C#N,475,1.6% (inactive),-88.5% (inactive),127,0.441,1.58,1.28,24.7% (inactive),-0.52 (inactive),-3.8e-05 (inactive),0.00551 (inactive),inactive,-7.05% (inactive)
C=CCc1c(C)nc(SCCC)[nH]c1=O,540,-10.1% (inactive),-102% (inactive),135,0.611,-0.0505,-0.577,7.93% (inactive),-0.486 (inactive),-1.9e-05 (inactive),0.0077 (inactive),inactive,18.7% (inactive)
C=CCn1c(SCC(=O)OC)nc2sc3c(c2c1=O)CCN(C)C3,489,5.2% (inactive),-55.9% (inactive),177,0.349,0.211,-0.762,1.48% (inactive),-0.234 (inactive),-1.8e-05 (inactive),0.00333 (inactive),inactive,-3.61% (inactive)
c1ccc(OCc2nn3c(C4CCCCC4)nnc3s2)cc1,633,-8.1% (inactive),-110% (inactive),167,-0.542,-0.363,1.81,-6.06% (inactive),-0.434 (inactive),-0.000186 (inactive),0.00482 (inactive),inactive,-1.22% (inactive)
COCc1[nH]nc2c1C(c1ccnc3ccccc13)C(C#N)=C(N)O2 (stereo not drawn),589,-5% (inactive),26.1% (inactive),102,0.598,-2.1,-0.301,29.9% (inactive),-0.519 (inactive),-1.8e-05 (inactive),0.00587 (inactive),inactive,15.7% (inactive)
CCCCNC1=C(Br)C(=O)CC(C)(C)C1,372,-30.7% (inactive),-34.3% (inactive),101,-0.472,1.05,0.291,11.9% (inactive),-0.52 (inactive),-9.2e-05 (inactive),0.00547 (inactive),inactive,23.6% (inactive)
Cc1coc2c(O)cc3c(c12)OC1(N2CCCCC2)C(=O)NCCCC31 (stereo not drawn),537,-25.4% (inactive),-78.3% (inactive),144,-0.8,0.13,2.15,-15% (inactive),-0.515 (inactive),-4.3e-05 (inactive),0.00313 (inactive),inactive,19.5% (inactive)
N#CCSc1nc2sc3c(c2c(=O)n1C1CCCCC1)CCCC3,651,-21.9% (inactive),9.7% (inactive),167,-0.927,0.708,1.09,3.56% (inactive),-0.354 (inactive),-1.5e-05 (inactive),0.00554 (inactive),inactive,-20.7% (inactive)
CCOC(=O)c1c(C(C#N)C#N)cc(C)nc1C,521,-5.3% (inactive),-83.6% (inactive),129,0.584,-0.43,0.768,-2.07% (inactive),-0.509 (inactive),-8e-05 (inactive),0.00491 (inactive),inactive,9.41% (inactive)
COc1nc(N(C)S(=O)(=O)c2ccc(C)cc2)nc(C)c1Cl,587,-20% (inactive),-69% (inactive),177,-0.267,-0.856,1.29,7.73% (inactive),-0.362 (inactive),-1.7e-05 (inactive),0.00412 (inactive),inactive,-4.99% (inactive)
